Rows were chosen to be rich in hits. Some 3.9% of all compounds tested hit in one or more screens of this group.
HSF-1 act: increases HSF-1 driven luciferase reporter signal; NIH3T3-HGL HSF-1 luciferase reporter, MG132, 8 h; 100% = twice DMSO control signal; activation, % at 9 µM; hit rate 1.7% among 300,000; AID 504408;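 active = mean replicate activation of at least 50% with a set share of replicates each reaching 50%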;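 also: 0% = median of the neutral control wells and 100% = twice that signal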
NS3 helicase inh: HCV NS3 helicase inhibition; NS3 helicase DNA unwinding, Cy5 molecular beacon fluorescence; inhibition, % at 10.9 µM; hit rate 0.56% among 290,000;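 active = inhibition above the mean of all tested compounds plus 3 SD, set per campaign, cut at about 35% in these data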;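 also: 0% = DMSO wells and 100% = thioflavine S control wells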
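System: Hepatitis C virus NS3 helicase domain fragment enzyme | Reagent: Annealed dual-labelled DNA beacon duplex, ATP-started | Compound dosing: 10.9 µM single point, 0.8% DMSO | Incubation: 1 h reaction at 25 °C, ATP-initiated | Technique: Cy5 fluorescence | Evaluation: Percent inhibition from t60/t0 fluorescence ratio | Benchmarks: Low DMSO, high thioflavine S at 110 µM | Replication: Singlicate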
DNA FID counter: displaces DNA intercalator in HCV helicase counter-screen. hit rate 0.17% among 290,000. inhibition, % at 7.9 µM. AID 1845. DNA fluorescent intercalator displacement, fluorescence; in the data active = inhibition above about 37%;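 also: 0% = vehicle and 100% = reference compound; higher means more ethidium bromide displaced from hairpin DNA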
HSF1 inhib: HSF1 inhibition. NIH3T3-HGL HSE-luciferase, MG132-induced, luminescence 8 h; stronger effect = lower value. activity change, negative = inhibition, % at 7.5 µM (by protocol). hit rate 0.77% among 300,000. AID 2098;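 active = more than half of replicate wells show activity change below -50%, luminescence cut by over half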;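 also: luciferase reports HSF-1 transcriptional activity via heat shock element; 0% = median of DMSO wells and -100% = zero luminescence signal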
HSP90 refold inh: HSP90 refolding inhibition in rabbit reticulocyte lysate. luciferase refolding luminescence, 3 h. inhibition, % at 5.6 µM. hit rate 0.91% among 290,000;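 active = inhibition above the screen-wide mean plus 3 SD, computed separately per campaign, cut at about 16% in these data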;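 also: 0% = DMSO wells and 100% = 60 µM geldanamycin wells; inhibitors lower the luminescence because luciferase stays unfolded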
core dimer inh: HCV core protein dimerization inhibition; TR-FRET GST/Flag-core106 dimerization, 1536-well; hit rate 0.33% among 300,000; inhibition, % at 5 µM;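 active = inhibition above the mean of all tested compounds plus 3 SD, set per screening campaign, cut at about 45% in these data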
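Material: GST/Flag-tagged HCV core106 proteins. Incubation: 4 h, 22.5 °C incubation. Read-out basis: inhibition (%) from 671 over 617 nm ratio. Measured by: TR-FRET, excitation 340 nm, emission 617 and 671 nm.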
* marks the source's active call; other numbers are inactive results.

What do the screens show for `Cc1ccc(NC(=O)CSc2n[nH]c(-c3cccnc3)n2)cc1Cl`?
HSF-1 act: -0.9; NS3 helicase inh: -16.4; DNA FID counter: -8.3; HSF1 inhib: 10.5; HSP90 refold inh: -4.2; core dimer inh: 4.9

What do the screens show for `O=C(CCc1nnc2ccc(NCc3ccc(F)cc3)nn12)NC1CCCC1`?
HSF-1 act: 2.4; NS3 helicase inh: 8.2; DNA FID counter: -30.1; HSF1 inhib: 5.3; HSP90 refold inh: -0.9; core dimer inh: -6.9

How did C[C@H](NC(=O)N1CCn2c1nc1ccccc12)C(=O)NCc1ccc(F)cc1 do in these assays?
HSF-1 act: 30.3; NS3 helicase inh: 1.1; DNA FID counter: -34.4; HSF1 inhib: 12.5; HSP90 refold inh: -0.1; core dimer inh: 1.9

How did CC(Cc1n[nH]c(=S)o1)c1ccccc1 (stereo unspecified) do in these assays?
HSF-1 act: -9.5; NS3 helicase inh: -1.0; DNA FID counter: -3.0; HSF1 inhib: -0.9; HSP90 refold inh: 0.3; core dimer inh: 2.2

What do the screens show for `O=S(=O)(Nc1nc2ccccc2nc1N1CCc2ccccc2C1)c1ccc(Br)cc1`?
NS3 helicase inh: 4.7; DNA FID counter: -0.6; HSP90 refold inh: 16.8*; core dimer inh: 8.2

How did CCCN(Cc1cc2cc(OC)ccc2[nH]c1=O)C(=O)c1ccncc1 do in these assays?
HSF-1 act: -10.3; NS3 helicase inh: 3.6; DNA FID counter: -11.7; HSF1 inhib: -0.8; HSP90 refold inh: 0.7; core dimer inh: 1.4

What do the screens show for `Nc1ccccc1C#CC(=O)c1ccccc1`?
HSF-1 act: 83.6*; NS3 helicase inh: -10.4; DNA FID counter: -2.7; HSF1 inhib: 58.0; HSP90 refold inh: -1.1; core dimer inh: 5.5

Results for O=C(CSc1ncnc2c1nnn2Cc1ccccc1F)N1CCN(c2ccccc2)CC1 ?
HSF-1 act: 1.1; NS3 helicase inh: -2.8; DNA FID counter: -1.3; HSF1 inhib: 2.0; HSP90 refold inh: 1.4

Results for CS(=O)(=O)N(CC(=O)O)c1ccc(C23CC4CC(CC(C4)C2)C3)cc1 ?
HSF-1 act: -71.9; NS3 helicase inh: 16.8; DNA FID counter: -28.1; HSF1 inhib: -65.2*; HSP90 refold inh: -3.1; core dimer inh: 9.1

Results for O=C(NCc1cccs1)C1CC1 ?
HSF-1 act: 5.8; NS3 helicase inh: -0.3; DNA FID counter: -2.2; HSF1 inhib: -4.5; HSP90 refold inh: 0.5; core dimer inh: -1.1

What do the screens show for `CC(C)Oc1ccc(C(=O)Nc2ccc(Cl)c(S(=O)(=O)Nc3ccc(Cl)cc3)c2)cc1`?
HSF-1 act: -2.2; NS3 helicase inh: 9.7; DNA FID counter: -7.5; HSF1 inhib: 7.3; HSP90 refold inh: -3.7; core dimer inh: 21.1

What do the screens show for `COc1ccc(OCc2cccc(C(=O)O)c2)cc1`?
HSF-1 act: -91.2; HSF1 inhib: -90.2*; core dimer inh: -1.1

How did CC1CN(C(=O)c2cc(S(=O)(=O)N(C)c3ccc(F)cc3)ccc2Cl)CC(C)O1 (stereo unspecified) do in these assays?
HSF-1 act: -76.0; NS3 helicase inh: -6.3; DNA FID counter: -33.2; HSF1 inhib: -70.6*; HSP90 refold inh: -1.2; core dimer inh: -3.2

Results for CCC(C)c1ccc(C2C3=C(Nc4nc(N)[nH]c(=O)c42)c2ccccc2C3=O)cc1 (stereo unspecified) ?
HSF-1 act: 13.9; NS3 helicase inh: -53.3; DNA FID counter: 95.9*; HSF1 inhib: 6.2; HSP90 refold inh: 2.6; core dimer inh: 11.5

What do the screens show for `O=S(=O)(c1cc(Cl)ccc1Cl)N1CC2CCCN2c2ccc(C(F)(F)F)cc21` (stereo unspecified)?
HSF-1 act: 70.4*; NS3 helicase inh: -3.6; DNA FID counter: 0.8; HSF1 inhib: 24.8; HSP90 refold inh: 3.4; core dimer inh: 4.8

How did O=C(Sc1cccc2cccnc12)c1ccc(F)cc1 do in these assays?
NS3 helicase inh: -2.4; DNA FID counter: 4.7; HSP90 refold inh: 5.0

What do the screens show for `COc1ccc(Oc2ccc(N/C=C/C(=O)C(C)(C)C)cc2)cc1`?
HSF-1 act: 21.9; NS3 helicase inh: -1.4; DNA FID counter: -1.2; HSF1 inhib: 13.6; HSP90 refold inh: 2.4; core dimer inh: 3.2

How did CCOc1ccc(/C=C/C(=O)C(C(N)=O)=C2SCCS2)cc1 do in these assays?
HSF-1 act: 74.9*; NS3 helicase inh: -5.5; DNA FID counter: -0.5; HSF1 inhib: 48.9; HSP90 refold inh: -1.4; core dimer inh: 3.5

What do the screens show for `CCOc1ccccc1CN1CCN(Cc2cn(C)nc2-c2ccccc2)CC1CCO` (stereo unspecified)?
HSF-1 act: 82.4*; NS3 helicase inh: -4.0; DNA FID counter: 2.6; HSF1 inhib: 43.2; HSP90 refold inh: -2.2; core dimer inh: -0.3

Results for CC1=Nc2ccc(C)c3nc(C)cc(c23)N1c1ccc(C)cc1 ?
HSF-1 act: -64.1; NS3 helicase inh: 9.2; DNA FID counter: 1.7; HSF1 inhib: -53.4*; HSP90 refold inh: -1.0; core dimer inh: -0.3

Results for CCCCc1nc2cc(C(=O)NC3CCOC(C)(C)C3)ccc2o1 (stereo unspecified) ?
HSF-1 act: -7.0; NS3 helicase inh: -0.9; DNA FID counter: -37.9; HSF1 inhib: -5.9; HSP90 refold inh: -3.7; core dimer inh: 6.3

How did Cc1nonc1OCCNCCNc1ccc([N+](=O)[O-])cc1Cl do in these assays?
HSF-1 act: 77.1*; NS3 helicase inh: -10.3; DNA FID counter: 20.1; HSF1 inhib: 36.2; HSP90 refold inh: -0.7; core dimer inh: -3.9

How did Cc1ccccc1OCCNC(=O)c1ccc2ccccc2n1 do in these assays?
HSF-1 act: 86.3*; NS3 helicase inh: -25.9; DNA FID counter: -26.1; HSF1 inhib: 44.4; HSP90 refold inh: 2.1; core dimer inh: -7.0

What do the screens show for `COc1cc([N+](=O)[O-])cc(/C=C2/SC(=S)N(Cc3ccccc3)C2=O)c1O`?
HSF-1 act: -8.3; NS3 helicase inh: 24.4; DNA FID counter: 41.4*; HSF1 inhib: -3.7; HSP90 refold inh: -2.3; core dimer inh: -4.6

What do the screens show for `CCCCc1c(C)nc2ccc(OC)cc2c1SCCC(=O)O`?
HSF-1 act: 11.1; HSF1 inhib: 0.1; core dimer inh: 4.5

What do the screens show for `CCOc1ccc(N=Nc2c(N)[nH][nH]c2=O)cc1`?
HSF-1 act: -83.0; NS3 helicase inh: 6.1; DNA FID counter: -1.3; HSF1 inhib: -77.9*; HSP90 refold inh: 3.7; core dimer inh: -25.9

How did Cc1cc(C)n2nc(SC(C)C(=O)Nc3ccc(Cl)cn3)nc2n1 (stereo unspecified) do in these assays?
HSF-1 act: -15.0; NS3 helicase inh: 3.0; DNA FID counter: 0.9; HSF1 inhib: 2.6; HSP90 refold inh: 2.7; core dimer inh: 2.0

How did Cc1cccc(NC2=C/C(=N/S(=O)(=O)c3cccs3)c3ccccc3C2=O)c1 do in these assays?
NS3 helicase inh: 2.3; DNA FID counter: 3.3; HSP90 refold inh: 4.0; core dimer inh: -2.7

Results for CCc1ccc(N2CC(C(=O)N/N=C/c3ccccc3OC)CC2=O)cc1 (stereo unspecified) ?
HSF-1 act: -7.1; NS3 helicase inh: -6.5; DNA FID counter: -37.7; HSF1 inhib: -1.0; HSP90 refold inh: -6.0; core dimer inh: 14.0

Screening data: PubChem BioAssay, several laboratories
